Data set [1] is described as follows: Cytotoxicity against human MT4 cells after 5 days by MTT assay. Format: cell-based. An outline of the steps:
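Mock-infected MT-4 cells (6×10^5 cells/mL) received serial fivefold compound dilutions in triplicate, run in parallel with the infected series. After 5 days, viability measured by MTT formazan absorbance at 540 and 690 nm, using the median OD of three wells.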

A short description of data set [2]: Selectivity index, ratio of CC50 for human MT4 cells to EC50 for HIV1 3B. The data set is classed as toxicity, cell-based. Particulars: read-out: Ratio CC50/EC50. An outline of the steps: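 Ratio CC50/EC50, both taken from the same 5-day MTT run in MT-4 cells. CC50 is from mock-infected wells.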
In data set [3] the test system is Human immunodeficiency virus 1. Description: Antiviral activity against HIV1 expressing reverse transcriptase K103N/Y181C mutant infected in human MT4 cells assessed as protection against virus-induced cytotoxicity after 5 days by MTT assay. Particulars: Human immunodeficiency virus 1, MT4, 120 h. The data set is classed as functional, organism-based. An outline of the steps:
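MT-4 cells, in exponential growth, pelleted and resuspended at 6×10^5 cells/mL, then infected or mock-infected. Compound added at start as serial fivefold dilutions in triplicate wells. Viability read by MTT reduction to formazan at 540 and 690 nm after 5 days.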
A general note: Tetrazolium dyes change colour on reduction, which living cells bring about.

For data set [4], the system named is Human immunodeficiency virus 1. Description: Antiviral activity against HIV1 3B infected in human MT4 cells assessed as protection against virus-induced cytotoxicity after 5 days by MTT assay. Format: functional, organism-based. As to conditions: Human immunodeficiency virus 1, 3B, MT4, 120 h. An outline of the steps: (§1)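 MT-4 cells (6×10^5 cells/mL) infected with HIV-1 IIIB or HIV-2 ROD at 100–300 CCID50. Compounds added at 10× stock as serial fivefold dilutions in triplicate, with untreated infected and mock-infected controls run alongside. Viability read by MTT reduction at 540 and 690 nm 5 days post-infection, using the median OD of three wells.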

Data set [5] concerns Human immunodeficiency virus 2. Description: Antiviral activity against HIV2 ROD infected in human MT4 cells assessed as inhibition of viral replication. The data set is classed as functional, organism-based. As to conditions: ISOLATE ROD. An outline of the steps:
as §1

Data set [6] addresses Human immunodeficiency virus type 1 reverse transcriptase (Human immunodeficiency virus 1, UniProt Q72547). The data set can be described thus: Inhibition of HIV1 reverse transcriptase assessed as incorporation of biotin-dUTP into poly(rA)-oligo(dT). An outline of the steps: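 ELISA-format RT kit with a poly(rA)-oligo(dT) homopolymer template/primer bound to the plate. Wild-type HIV-1 RT activity measured as biotin-dUTP incorporation into the template.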

Counter-ions that a name gives are not always drawn. Activity calls are given as the source filed them. The calls are words filed in the database; no cut-off is given here.

Usually CC50 stands for the concentration at which the toxic effect on the cells reaches its halfway point. Read a low CC50 as harm at low concentration. For orientation: EC50 means the concentration giving half of the maximal effect. On to `O=C1Nc2ccc(Cl)cc2[C@@](C#CC2CC2)(C(F)(F)F)O1` [EFAVIRENZ], for which the cytotoxic concentration (CC50) at 120 h in data set [1] was > 6.3 µM. The selectivity ratio in data set [2] was > 1190. In addition, the EC50 in data set [3] stood at 0.57 µM.

In the case of `Cc1cc(C#N)cc(C)c1Oc1nc(Nc2ccc(C#N)cc2)nc(N)c1Br` [ETRAVIRINE], in data set [1], the CC50 at 120 h was > 4.6 µM. Also, in data set [3], the EC50 was found to be 0.026 µM.

Consider `COc1nc(Nc2c(C)cc(C)cc2C)nc(NC2CCN(Cc3ccccc3C#N)CC2)n1`, for which the results for the EC50 in data set [4] and in data set [3] were 0.0192 µM and 6.7 µM, respectively. Half-maximal cytotoxicity in data set [1] (CC50 at 120 h) was put at 28 µM. Also, the selectivity ratio in data set [2] came to 1460. Besides, the outcome in data set [5] was inactive.

With `CNc1nc(Nc2c(C)cc(C)cc2C)nc(NC2CCN(Cc3ccc(F)cc3)CC2)n1`, the EC50 came to 0.0102 µM in data set [4] and 4.9 µM in data set [3]. Moreover, the midpoint of cytotoxicity in data set [1], the CC50 at 120 h, lay at 25.6 µM. Also, in data set [2], the selectivity ratio was determined as 2880. Besides, the result in data set [5] was inactive.

Regarding `CNc1nc(Nc2c(C)cc(C)cc2C)nc(NC2CCN(Cc3ccc(OC)cc3)CC2)n1`, the EC50 in data set [4] was 0.0095 µM; in data set [3], 5.8 µM. For the same compound, half-maximal cytotoxicity in data set [1] (CC50 at 120 h) was put at 22.1 µM. In addition, in data set [2], the selectivity ratio came out at 2310. Moreover, in data set [5], the result was inactive.

What is called IC50 is the midpoint of a concentration-inhibition curve. Consider `CNc1nc(Nc2c(C)cc(C)cc2C)nc(NC2CCN(Cc3cccc(C#N)c3)CC2)n1`, for which the EC50 stood at 0.007 µM in data set [4] and 4.6 µM in data set [3]. The same compound gave a cytotoxic concentration (CC50) at 120 h in data set [1] of 23 µM. Also, the selectivity ratio in data set [2] amounted to 3240. In addition, the result in data set [5] was inactive. Besides, the IC50 in data set [6] was 1.97 µM.

For `COc1nc(Nc2c(C)cc(C)cc2C)nc(NC2CCN(C(=O)c3ccccc3)CC2)n1`, the EC50 in data set [4] was 1.79 µM; in data set [3], > 28.8 µM. Besides, it took 28.8 µM to reach half-maximal cytotoxicity in data set [1] (CC50 at 120 h). In data set [2], the selectivity ratio came out at 16. In addition, the result in data set [5] was inactive.

Regarding `Nc1ccn([C@H]2CC[C@@H](CO)O2)c(=O)n1` [ZALCITABINE], the EC50 in data set [4] is 1.04 µM. The CC50 at 120 h in data set [1] is > 94.7 µM. Also, in data set [2], the selectivity ratio was > 93.

As to `CNc1nc(Nc2c(C)cc(C)cc2C)nc(NC2CCN(C(=O)c3ccc([N+](=O)[O-])cc3)CC2)n1`, the concentration for a half-maximal effect (EC50) in data set [4] is 1.79 µM; in data set [3], > 33.2 µM. This compound also returned a CC50 at 120 h in data set [1] of 33.2 µM. For the same compound, the selectivity ratio in data set [2] was determined as 18. Also, in data set [5], the outcome was inactive.

Take `CNc1nc(Nc2c(C)cc(C)cc2C)nc(NC2CCN(C(=O)c3ccc(C(=O)O)cc3)CC2)n1`: the EC50 is ≥ 127 µM in data set [4] and > 255 µM in data set [3]. Besides, in data set [1], the CC50 at 120 h was ≥ 255 µM. Moreover, the selectivity ratio in data set [2] was ≥ 2. Moreover, the outcome in data set [5] was inactive.

In the case of `CNc1nc(Nc2c(C)cc(C)cc2C)nc(NC2CCN(Cc3ccc([N+](=O)[O-])cc3)CC2)n1`, the EC50 in data set [4] is 0.0082 µM; in data set [3] it was ≥ 2.6 µM. Half-maximal cytotoxicity in data set [1] (CC50 at 120 h) was put at 10.2 µM. The selectivity ratio in data set [2] stood at 1230. For the same compound, the result in data set [5] was inactive.

Take `CNc1nc(Nc2c(C)cc(C)cc2C)nc(NC2CCN(Cc3ccccc3)CC2)n1`: the EC50 in data set [4] came out at 0.0088 µM; in data set [3], 5 µM. Half-maximal cytotoxicity in data set [1] (CC50 at 120 h) was put at 28.4 µM. Moreover, in data set [2], the selectivity ratio is 3190. Further, the outcome in data set [5] was inactive. Also, the IC50 in data set [6] was 2.46 µM.

As for `COc1nc(Nc2c(C)cc(C)cc2C)nc(NC2CCN(C(=O)c3ccc(C(=O)O)cc3)CC2)n1`, the results for the EC50 in data set [4] and in data set [3] were 36.2 µM and > 149 µM, respectively. Further, in data set [1], the CC50 at 120 h was ≥ 149 µM. In data set [2], the selectivity ratio was ≥ 4. The result in data set [5] was inactive.

Regarding `CNc1nc(Nc2c(C)cc(C)cc2C)nc(NC2CCN(Cc3ccccc3C#N)CC2)n1`, the EC50 worked out at 0.0099 µM in data set [4] and 4.6 µM in data set [3]. The CC50 at 120 h in data set [1] was 24.7 µM. Besides, the selectivity ratio in data set [2] was found to be 2500. For the same compound, the outcome in data set [5] was inactive.

For `CNc1nc(Nc2c(C)cc(C)cc2C)nc(NC2CCN(C(=O)c3ccc(O)cc3)CC2)n1`, the EC50 in data set [4] is 0.932 µM; in data set [3] it was > 55.4 µM. For the same compound, the CC50 at 120 h in data set [1] is 55.4 µM. In addition, in data set [2], the selectivity ratio turned out to be 60. For the same compound, the outcome in data set [5] was inactive.

For the compound `COc1nc(Nc2c(C)cc(C)cc2C)nc(NC2CCN(Cc3cccc(C#N)c3)CC2)n1`, the EC50 came to 0.0098 µM in data set [4] and 4.6 µM in data set [3]. Also, in data set [1], it took 23.5 µM to reach half-maximal cytotoxicity (CC50 at 120 h). Besides, the selectivity ratio in data set [2] stood at 2380. Also, the result in data set [5] was inactive.

For the compound `COc1ccc(CN2CCC(Nc3nc(Nc4c(C)cc(C)cc4C)nc(OC)n3)CC2)cc1`, the figures for the EC50 in data set [4] and in data set [3] were 0.0097 µM and 7.4 µM, respectively. For the same compound, it took 19.8 µM to reach half-maximal cytotoxicity in data set [1] (CC50 at 120 h). Besides, the selectivity ratio in data set [2] was found to be 2040. Further, in data set [5], the outcome was inactive.

Take `Cc1cn([C@H]2C[C@H](N=[N+]=[N-])[C@@H](CO)O2)c(=O)[nH]c1=O` [ZIDOVUDINE]: the EC50 in data set [4] came out at 0.0206 µM; in data set [3], 0.0086 µM. The compound further returned a CC50 at 120 h in data set [1] of 250 µM. Besides, in data set [2], the selectivity ratio is 12200.

`COc1nc(Nc2c(C)cc(C)cc2C)nc(NC2CCN(Cc3ccc(C#N)cc3)CC2)n1`: the results for the EC50 in data set [4] and in data set [3] were 0.0092 µM and 1.6 µM, respectively. In data set [1], this compound yielded a CC50 at 120 h of 14.6 µM. The selectivity ratio in data set [2] stood at 1600. In addition, the result in data set [5] was inactive. The half-inhibitory concentration (IC50) in data set [6] was 1.77 µM.

On to `COc1nc(Nc2c(C)cc(C)cc2C)nc(NC2CCN(C(=O)c3ccc([N+](=O)[O-])cc3)CC2)n1`, for which the values for the EC50 in data set [4] and in data set [3] were 4.37 µM and > 25.2 µM, respectively. For the same compound, the CC50 at 120 h in data set [1] is ≥ 25.2 µM. In addition, the selectivity ratio in data set [2] was ≥ 6. For the same compound, the outcome in data set [5] was inactive.

Consider `COc1nc(Nc2c(C)cc(C)cc2C)nc(NC2CCN(Cc3ccc([N+](=O)[O-])cc3)CC2)n1`, for which the EC50 in data set [4] is 0.0094 µM; in data set [3] it was ≥ 6.1 µM. In data set [1], this compound gave a CC50 at 120 h of 15.4 µM. For the same compound, the selectivity ratio in data set [2] is 1640. For the same compound, the result in data set [5] was inactive.

Consider `CNc1nc(Nc2c(C)cc(C)cc2C)nc(NC2CCN(Cc3ccc(C#N)cc3)CC2)n1`, for which the EC50 in data set [4] was 0.0085 µM; in data set [3], 1.3 µM. The compound also gave a 50% cytotoxic concentration (CC50) at 120 h in data set [1] of 10 µM. In data set [2], the selectivity ratio was determined as 1190. The result in data set [5] was inactive.

For the compound `COc1nc(Nc2c(C)cc(C)cc2C)nc(NC2CCN(C(=O)c3ccc(O)cc3)CC2)n1`, the EC50 was 1.66 µM in data set [4] and > 121 µM in data set [3]. The compound further showed a CC50 at 120 h in data set [1] of 121 µM. The selectivity ratio in data set [2] was 73. Also, in data set [5], the outcome was inactive.

For the compound `CC(C)Nc1cccnc1N1CCN(C(=O)c2cc3cc(NS(C)(=O)=O)ccc3[nH]2)CC1` [DELAVIRDINE MESYLATE], the values for the EC50 in data set [4] and in data set [3] were 0.0326 µM and > 36.2 µM, respectively. Moreover, the CC50 at 120 h in data set [1] is > 36.2 µM. Besides, the selectivity ratio in data set [2] is > 1100.

For the compound `COc1nc(Nc2c(C)cc(C)cc2C)nc(NC2CCN(Cc3ccc(F)cc3)CC2)n1`, the EC50 turned out to be 0.0115 µM in data set [4] and 6.5 µM in data set [3]. Moreover, in data set [1], the cytotoxic concentration (CC50) at 120 h was found to be 24.7 µM. Also, the selectivity ratio in data set [2] turned out to be 2140. Also, the outcome in data set [5] was inactive.

On to `COc1nc(Nc2c(C)cc(C)cc2C)nc(NC2CCN(Cc3ccccc3)CC2)n1`, for which the figures for the EC50 in data set [4] and in data set [3] were 0.0113 µM and 4.8 µM, respectively. In data set [1], this compound came in with a CC50 at 120 h of 28.6 µM. For the same compound, the selectivity ratio in data set [2] worked out at 2510. In addition, the outcome in data set [5] was inactive.

Regarding `Cc1ccnc2c1NC(=O)c1cccnc1N2C1CC1` [NEVIRAPINE], the figures for the EC50 in data set [4] and in data set [3] were 0.0901 µM and 11.2 µM, respectively. The CC50 at 120 h in data set [1] was > 15 µM.

Turning to `CNc1nc(Nc2c(C)cc(C)cc2C)nc(NC2CCN(C(=O)c3ccccc3)CC2)n1`, the EC50 in data set [4] is 0.224 µM; in data set [3] it was > 30.9 µM. In data set [1], the CC50 at 120 h was determined as 30.9 µM. The selectivity ratio in data set [2] worked out at 132. The outcome in data set [5] was inactive.
